According to ChEMBL document CHEMBL4725242, “Discovery of GS-9688 (Selgantolimod) as a Potent and Selective Oral Toll-Like Receptor 8 Agonist for the Treatment of Chronic Hepatitis B” (J Med Chem, 2020):
Calls of active or inactive are those of the source.

What was measured:
[1] = molecular target: Toll-like receptor 5 (Homo sapiens) (UniProt O60602); assay: Agonist activity at human TLR5 expressed in HEK293 cells assessed as increase in NF-kappaB activation up to 10 uM incubated for 24 hrs by quanti-blue SEAP reporter gene assay; format: cell-based; details: dose microM <=10, time 24.0 hrs
In short: (§1)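 HEK293 cells stably expressing individual human TLRs or other innate immune receptors, used as reporter gene assays. Minimum effective concentration defined as the level giving a 3-fold rise over background.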

[2] = Clearance in dog hepatic microsomes at 2 uM measured up to 60 mins in presence of NADPH generating system by LC-MS/MS analysis; format: ADME, Canis lupus familiaris, Microsome; details: liver microsomes
[3] = Cmax in Sprague-Dawley rat at 5 mg/kg, po administered via gavage by HPLC-MS analysis; format: ADME, organism-based; parameters: route oral, dose 5 mg/kg; details: in vivo
In short: (§2)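 Oral dosing in 2% ethanol/40% PEG 300/58% 0.01N HCl: Sprague Dawley rats 5 mg/kg, beagle dogs 0.5 mg/kg, cynomolgus monkeys 3 mg/kg.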

[4] = Cmax in Beagle dog at 0.5 mg/kg, po administered via gavage by HPLC-MS analysis; format: ADME, organism-based, Canis lupus familiaris; parameters: route oral, dose 0.5 mg/kg; details: in vivo; in short: as §2
[5] = Drug absorption in Beagle dog at 0.5 mg/kg, po administered via gavage by HPLC-MS analysis; format: ADME, organism-based, Canis lupus familiaris; details: in vivo, read-out: Drug absorption; in short: as §2
[6] = molecular target: Toll-like receptor 4 (Homo sapiens) (UniProt O00206); assay: Agonist activity at human TLR4 expressed in HEK293 cells assessed as increase in NF-kappaB activation up to 10 uM incubated for 24 hrs by quanti-blue SEAP reporter gene assay; format: cell-based; details: dose microM <=10, time 24.0 hrs; in short: as §1
[7] = molecular target: Nucleotide-binding oligomerization domain-containing protein 2 (Homo sapiens) (UniProt Q9HC29); assay: Agonist activity at human NOD2 expressed in HEK293 cells assessed as increase in NF-kappaB activation up to 10 uM incubated for 24 hrs by quanti-blue SEAP reporter gene assay; format: cell-based; details: dose microM <=10, time 24.0 hrs; in short: as §1
[8] = molecular target: T1, Interferon-induced helicase C domain-containing protein 1 (Homo sapiens) (UniProt Q9BYX4); assay: Agonist activity at human MDA5 expressed in HEK293 cells assessed as induction of IFN-inducible ISG54 promoter activity up to 10 uM after overnight incubation by secreted lucia luciferase reporter gene assay; format: cell-based; details: dose microM <=10; in short: as §1
T1 sequence (whole entry): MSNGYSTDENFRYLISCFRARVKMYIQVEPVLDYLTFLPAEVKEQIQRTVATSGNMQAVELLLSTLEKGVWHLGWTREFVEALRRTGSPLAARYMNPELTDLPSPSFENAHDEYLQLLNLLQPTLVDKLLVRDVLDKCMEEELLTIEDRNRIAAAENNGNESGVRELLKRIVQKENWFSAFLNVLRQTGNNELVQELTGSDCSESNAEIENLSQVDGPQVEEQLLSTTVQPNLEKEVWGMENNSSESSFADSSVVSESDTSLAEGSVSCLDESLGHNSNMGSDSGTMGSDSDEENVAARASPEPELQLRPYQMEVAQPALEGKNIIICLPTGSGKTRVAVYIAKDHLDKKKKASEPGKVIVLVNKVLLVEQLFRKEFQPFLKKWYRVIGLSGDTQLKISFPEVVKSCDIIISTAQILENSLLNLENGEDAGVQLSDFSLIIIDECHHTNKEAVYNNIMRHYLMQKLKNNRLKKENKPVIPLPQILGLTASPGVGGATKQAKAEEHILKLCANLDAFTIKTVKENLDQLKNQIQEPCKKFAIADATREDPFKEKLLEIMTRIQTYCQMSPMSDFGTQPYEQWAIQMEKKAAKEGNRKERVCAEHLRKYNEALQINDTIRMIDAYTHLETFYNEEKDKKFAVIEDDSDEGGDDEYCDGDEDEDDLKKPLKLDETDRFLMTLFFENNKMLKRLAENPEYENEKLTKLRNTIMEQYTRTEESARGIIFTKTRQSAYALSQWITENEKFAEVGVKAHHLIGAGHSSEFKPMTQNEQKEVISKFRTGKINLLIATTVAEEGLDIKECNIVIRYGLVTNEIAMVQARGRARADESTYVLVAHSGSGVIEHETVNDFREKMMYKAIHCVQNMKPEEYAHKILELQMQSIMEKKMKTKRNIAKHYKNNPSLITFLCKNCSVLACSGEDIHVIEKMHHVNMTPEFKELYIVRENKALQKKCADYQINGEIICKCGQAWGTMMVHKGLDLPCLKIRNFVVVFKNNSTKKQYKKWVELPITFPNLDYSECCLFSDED

Toll-like receptor 4 (Homo sapiens), sequence (O00206 whole entry, the tested form may be a part): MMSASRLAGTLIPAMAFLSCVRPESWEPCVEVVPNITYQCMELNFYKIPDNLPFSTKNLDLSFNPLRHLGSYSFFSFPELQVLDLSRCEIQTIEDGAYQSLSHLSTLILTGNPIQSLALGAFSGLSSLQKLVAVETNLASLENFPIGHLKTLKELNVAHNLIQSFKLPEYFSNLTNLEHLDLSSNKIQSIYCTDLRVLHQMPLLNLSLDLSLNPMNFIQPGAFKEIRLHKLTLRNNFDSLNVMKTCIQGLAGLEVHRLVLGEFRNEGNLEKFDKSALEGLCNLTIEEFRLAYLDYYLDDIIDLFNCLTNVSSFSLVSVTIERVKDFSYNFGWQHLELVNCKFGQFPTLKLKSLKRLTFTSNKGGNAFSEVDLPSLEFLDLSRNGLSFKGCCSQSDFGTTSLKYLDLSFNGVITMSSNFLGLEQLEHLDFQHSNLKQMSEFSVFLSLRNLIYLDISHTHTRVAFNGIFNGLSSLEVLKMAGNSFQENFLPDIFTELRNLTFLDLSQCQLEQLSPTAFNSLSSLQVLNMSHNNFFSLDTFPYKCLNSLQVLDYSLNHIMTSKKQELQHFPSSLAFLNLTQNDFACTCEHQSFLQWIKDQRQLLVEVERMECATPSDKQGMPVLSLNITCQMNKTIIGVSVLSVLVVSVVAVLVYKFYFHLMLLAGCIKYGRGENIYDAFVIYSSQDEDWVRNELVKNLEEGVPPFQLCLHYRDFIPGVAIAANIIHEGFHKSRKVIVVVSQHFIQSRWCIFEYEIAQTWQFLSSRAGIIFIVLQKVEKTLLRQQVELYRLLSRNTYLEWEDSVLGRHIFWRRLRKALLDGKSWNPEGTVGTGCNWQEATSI
Toll-like receptor 5 (Homo sapiens), sequence (O60602 whole entry): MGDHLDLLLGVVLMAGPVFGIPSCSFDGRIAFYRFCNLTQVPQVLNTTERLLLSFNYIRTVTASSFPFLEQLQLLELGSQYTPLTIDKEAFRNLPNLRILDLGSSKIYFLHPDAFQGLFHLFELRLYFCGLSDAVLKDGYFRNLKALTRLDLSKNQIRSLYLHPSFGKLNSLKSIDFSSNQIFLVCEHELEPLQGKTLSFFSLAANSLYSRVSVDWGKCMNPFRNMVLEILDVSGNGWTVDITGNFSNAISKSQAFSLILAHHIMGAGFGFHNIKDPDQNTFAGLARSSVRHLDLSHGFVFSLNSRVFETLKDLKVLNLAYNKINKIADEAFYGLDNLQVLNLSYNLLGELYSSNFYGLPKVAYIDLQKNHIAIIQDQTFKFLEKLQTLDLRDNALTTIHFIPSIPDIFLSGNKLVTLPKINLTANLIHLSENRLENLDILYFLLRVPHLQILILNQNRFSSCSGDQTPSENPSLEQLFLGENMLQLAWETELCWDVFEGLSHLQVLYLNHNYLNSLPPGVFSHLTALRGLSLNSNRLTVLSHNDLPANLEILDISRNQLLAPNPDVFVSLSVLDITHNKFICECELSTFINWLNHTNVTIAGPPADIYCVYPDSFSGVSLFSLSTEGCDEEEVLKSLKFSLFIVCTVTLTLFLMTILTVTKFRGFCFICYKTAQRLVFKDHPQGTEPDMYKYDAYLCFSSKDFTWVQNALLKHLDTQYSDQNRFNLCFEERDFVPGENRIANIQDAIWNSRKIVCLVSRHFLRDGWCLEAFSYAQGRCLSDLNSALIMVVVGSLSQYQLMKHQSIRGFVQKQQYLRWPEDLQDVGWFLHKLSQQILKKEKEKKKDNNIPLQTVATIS
Nucleotide-binding oligomerization domain-containing protein 2 (Homo sapiens), sequence (Q9HC29 whole entry, the tested form may be a part): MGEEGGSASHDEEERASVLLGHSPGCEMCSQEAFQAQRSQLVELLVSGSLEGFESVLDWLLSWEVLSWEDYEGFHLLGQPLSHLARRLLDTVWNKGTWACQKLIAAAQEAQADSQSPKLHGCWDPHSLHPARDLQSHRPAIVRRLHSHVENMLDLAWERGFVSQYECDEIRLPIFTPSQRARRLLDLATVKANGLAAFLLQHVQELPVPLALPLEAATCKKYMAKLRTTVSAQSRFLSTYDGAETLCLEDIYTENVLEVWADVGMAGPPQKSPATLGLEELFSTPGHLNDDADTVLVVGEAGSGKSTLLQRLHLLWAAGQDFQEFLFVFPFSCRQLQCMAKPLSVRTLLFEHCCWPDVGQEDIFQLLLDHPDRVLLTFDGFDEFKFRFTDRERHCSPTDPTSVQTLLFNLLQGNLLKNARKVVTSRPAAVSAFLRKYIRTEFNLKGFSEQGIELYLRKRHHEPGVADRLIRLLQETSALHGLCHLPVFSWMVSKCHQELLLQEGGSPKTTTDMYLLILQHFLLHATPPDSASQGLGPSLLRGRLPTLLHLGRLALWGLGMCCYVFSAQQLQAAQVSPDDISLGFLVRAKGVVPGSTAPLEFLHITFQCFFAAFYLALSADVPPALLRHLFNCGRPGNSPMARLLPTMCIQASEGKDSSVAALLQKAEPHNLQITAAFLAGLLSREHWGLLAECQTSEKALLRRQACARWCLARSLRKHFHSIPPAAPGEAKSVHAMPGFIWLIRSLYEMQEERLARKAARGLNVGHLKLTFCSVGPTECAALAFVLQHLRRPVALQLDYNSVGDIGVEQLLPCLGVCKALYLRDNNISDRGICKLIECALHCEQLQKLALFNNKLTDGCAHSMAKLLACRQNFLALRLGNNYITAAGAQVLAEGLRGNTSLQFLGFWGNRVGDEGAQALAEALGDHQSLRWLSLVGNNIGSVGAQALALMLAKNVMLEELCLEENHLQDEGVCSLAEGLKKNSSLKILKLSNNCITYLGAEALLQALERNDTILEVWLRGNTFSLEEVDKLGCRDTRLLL

For `CCCC[C@](C)(CO)Nc1nc(N)nc2cc(F)cnc12` [SELGANTOLIMOD], the Activity [1] was “inactive”, the CLhep predicted at 2 µM [2] was 28.3 mL/min/kg and the Cmax [3] was 517 nM. For the same compound, the Cmax [4] was 9.7 nM, the Fa [5] was 28% and the Activity [6] was “inactive”. For the same compound, the Activity [7] was “inactive” and the Activity [8] was “inactive”.
